A selection: hits, their analogues and other compounds. The true share with any hit is near 2.6%.
rCAG binder = r(CAG) repeat RNA binding; TO-PRO-1 dye displacement fluorescence; inhibition, % at 3 µM; 1.3% of 370,000 active; AID 651821;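 active means inhibition above the plate cutoff, the mean of all test compounds on that plate plus 3 SD, cut at about 35% in these data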;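 further: 0% = DMSO alone and 100% = 100 µM mitoxantrone as full dye displacement; higher means more dye released from RNA so lower well fluorescence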
NR2E3 ag-1 = human photoreceptor-specific nuclear receptor agonism. Q9Y5X4. CHO-S Gal4-NCOR/VP16-NR2E3 two-hybrid, luciferase. inhibition of corepressor binding, % at 3.98 µM. 0.35% of 360,000 active. AID 602229;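 active means inhibition above the mean of all tested compounds plus 3 SD, cut at about 70% in these data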;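 further: 0% = DMSO with NR2E3 transfected cells and 100% = cells lacking NR2E3 construct; higher means lower luciferase signal from less NR2E3 corepressor binding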
NR2E3 ag-2 = NR2E3 (human) agonism. AID 2300. GST-NR2E3/biotin-RetCOR TR-FRET, 1536-well. 0.12% of 320,000 active. inhibition of corepressor binding, % at 4.78 µM;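 active means percent inhibition above the cutoff of mean plus 3 SD of all tested compounds, set per screening campaign, cut at about 20% in these data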;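 further: 0% = DMSO wells and 100% = biotin wells as full block of FRET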
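Test system: GST-NR2E3 and biotin-RetCOR proteins | Quantity: 1.35 nM GST-tagged NR2E3 final | Medium: Tris pH 7.5 | Also added: 7 nM biotin-RetCOR | Dosing: Compound at 4.8 µM, single dose | Timing: 5 h at 4 °C | Detection: Time-resolved FRET | Read-out basis: Percent inhibition | Benchmarks: Biotin wells as high control, 0.6% DMSO wells as low control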
PG9 binder = small molecules binding HIV-1 gp120 antibody PG9. TR-FRET gp120-PG9 antibody binding. inhibition, % at 6.7 µM. 0.43% of 360,000 active; in the data active means inhibition above about 8.5%
Rev-erbA mod = Rev-erb alpha (human) modulation; P20393; Rev-erbα–FITC-DNA binding, fluorescence polarization, 90 min; activity, % at 10 µM; 0.79% of 370,000 active;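 active means activity above about 14%, limit read from the data; passing the limit was not always enough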;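 further: 0% = DMSO wells with 35 nM protein and 100% = DMSO wells with 750 nM protein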
Target sequence (P20393 whole entry, looked up): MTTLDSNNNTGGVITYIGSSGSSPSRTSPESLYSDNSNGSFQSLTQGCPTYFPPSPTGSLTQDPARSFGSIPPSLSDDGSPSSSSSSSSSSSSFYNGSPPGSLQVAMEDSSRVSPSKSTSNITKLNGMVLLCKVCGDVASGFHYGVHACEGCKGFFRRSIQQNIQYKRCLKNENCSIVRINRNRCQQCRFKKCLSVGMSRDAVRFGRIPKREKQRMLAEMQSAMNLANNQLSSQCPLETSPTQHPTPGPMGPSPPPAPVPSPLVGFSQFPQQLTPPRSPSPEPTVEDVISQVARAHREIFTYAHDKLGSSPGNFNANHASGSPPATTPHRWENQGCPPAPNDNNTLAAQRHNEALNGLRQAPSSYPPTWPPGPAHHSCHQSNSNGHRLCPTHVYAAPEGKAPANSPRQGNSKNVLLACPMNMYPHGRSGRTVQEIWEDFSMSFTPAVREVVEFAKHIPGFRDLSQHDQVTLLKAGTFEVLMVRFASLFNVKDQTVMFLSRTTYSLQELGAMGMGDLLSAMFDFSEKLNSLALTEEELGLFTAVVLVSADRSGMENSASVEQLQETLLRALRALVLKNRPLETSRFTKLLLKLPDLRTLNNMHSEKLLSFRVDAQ
NR2E3 ag confirm = NR2E3 agonism confirmed in two-hybrid assay | shares compounds with NR2E3 ag-1 | CHO-S mammalian two-hybrid NR2E3-NCOR, luciferase luminescence | inhibition, % at 3.98 µM | 51% of 2,300 active;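 active means average inhibition above a cutoff equal to the mean inhibition of all tested compounds plus one SD, cut at about 70% in these data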;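 further: 0% = DMSO in NR2E3 cells and 100% = DMSO in cells lacking NR2E3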
GAL4-VP16 luc = GAL4-VP16 reporter inhibition in NR2E3 agonist counterscreen; shares compounds with NR2E3 ag-1; CHO-S GAL4-VP16 luciferase reporter, luminescence; inhibition, % at 3.98 µM; 29% of 2,300 active;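 active means mean inhibition above a cutoff equal to the average over all tested compounds plus one standard deviation, cut at about 70% in these data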;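 further: luciferase from a UAS reporter driven by GAL4-VP16 transactivation; 0% = DMSO with VP16-transfected cells and 100% = DMSO with cells lacking VP16; higher means less reporter light so more repression of VP16 activity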
Active calls of the source: *; / = not tested or not shown.

SMILES | rCAG binder | NR2E3 ag-1 | NR2E3 ag-2 | PG9 binder | Rev-erbA mod | NR2E3 ag confirm | GAL4-VP16 luc
COCCCN1C(=O)C(CC(=O)NCc2cccc3ccccc23)CC(C(=O)N(C(C)C)C(C)C)=C1C (stereo not given) | 1 | 7 | / | 2 | 2 | / | /
O=C1c2ccccc2C(=O)c2[nH]c(=O)[nH]c21 | 7 | 68 | -4 | -20 | -14 | 75* | 32
CC(=O)O[C@H]1C[C@@]2(C)[C@@H](C[C@@H](O)C3[C@]2(C)CC[C@H]2[C@H](C)[C@H](O)CC[C@]32C)/C1=C(/CCC=C(C)C)C(=O)O (stereo not given in full) | / | / | / | / | 1 | / | /
O=C(Cn1cnc2sc(-c3ccccc3)cc2c1=O)NCc1ccccc1 | 6 | -49 | -2 | -1 | -8 | / | /
CC(=O)Nc1ccc(Nc2nc3ccccc3nc2NS(=O)(=O)c2ccccc2)cc1 | 34 | -6 | 1 | 2 | -1 | / | /
COc1ccc(-c2ccc(C(=O)NCc3ccncc3)c3occc23)c(C)c1 | 1 | 82* | / | -3 | 2 | 95* | 82*
C1=C[C@H]2CC[C@@H]1N(c1ccccc1)O2 | 1 | -45 | / | -1 | -3 | / | /
O=C(c1cccc(NS(=O)(=O)c2ccc(Br)cc2)c1)N1CCCCC1 | 9 | 19 | -3 | -2 | 5 | / | /
O=C(Nc1scc(-c2ccccc2)c1C(=O)O)c1ccco1 | 10 | -67 | 3 | 0 | -1 | / | /
COC(=O)c1ccc(NC(=O)c2ccc3c(c2)C(=O)N(Cc2cccnc2)C3=O)cc1 | 3 | 4 | 1 | -2 | 4 | / | /
Cn1c(-c2ccccc2)cc(=O)c2ccccc21 | -2 | -7 | 2 | -2 | 3 | / | /
CCOc1ccccc1C(=O)NCC(=O)N(C)Cc1cccnc1 | 0 | -5 | 6 | 0 | -2 | / | /
O=C(COc1ncnc2sccc12)Nc1cccc(S(=O)(=O)N2CCOCC2)c1 | 11 | -26 | -6 | -4 | -7 | / | /
C[C@H](CO)N1C[C@H](C)[C@@H](CN(C)S(=O)(=O)c2ccc(F)cc2)Oc2c(NC(=O)Cc3ccccc3)cccc2C1=O | 2 | 9 | / | 2 | 2 | / | /
CC(C)Oc1ccc(C(=O)Nc2cc(S(=O)(=O)N3CCOCC3)ccc2N2CCOCC2)cc1 | -1 | -18 | / | -1 | 2 | / | /
CC1Sc2ccc(S(=O)(=O)N3CCC(C(=O)Nc4cccc(Cl)c4)CC3)cc2NC1=O (stereo not given) | 10 | 49 | -2 | -2 | 0 | 65 | 54
CCC(=O)c1ccccc1OCC(=O)Nc1c(C)cccc1C | -1 | -4 | 0 | 1 | 3 | / | /
c1ccc(-c2nc(NCC3CCCO3)c3ccccc3n2)nc1 (stereo not given) | 0 | 89* | 0 | -1 | 2 | -8 | 2
O=C(Nc1ccc(Cl)cc1)c1ccc(S(=O)(=O)N2CCOCC2)cc1 | 0 | 6 | -1 | 1 | -1 | / | /
O=C(CSc1nnnn1C1CC2CCC1C2)Nc1ccnc2ccccc12 (stereo not given) | 1 | 98* | 1 | -3 | 2 | 94* | 93*
CN(Cc1cccc(F)c1)C(=O)c1cccc(S(=O)(=O)N2CCN(Cc3ccccc3)CC2)c1 | -2 | 61 | -2 | -2 | 7 | 50 | 36
COCC(C)n1c(C)cc(C(=O)CN2c3cccc4cccc(c34)S2(=O)=O)c1C (stereo not given) | 4 | 2 | -2 | 0 | 5 | / | /
NC(=O)c1ccc(-n2nnnc2SCC(=O)Nc2ccc(N3CCOCC3)c(Cl)c2)cc1 | 0 | 28 | 0 | 0 | 5 | / | /
O=[N+]([O-])c1cc(-c2cccnc2)n[nH]1 | 1 | -36 | / | 0 | -3 | / | /
COc1cccc(NC(=O)CSc2nc3ccccc3c(=O)n2Cc2cccs2)c1 | 2 | -30 | -1 | -2 | -1 | / | /
NC1=C(Br)C(=O)c2ncccc2C1=O | 2 | 99* | / | -6 | -12 | 92* | 51

Source: PubChem (several laboratories)
